Measurements: ChEMBL document CHEMBL4765388, “Fluoropyrimidin-2,4-dihydroxy-5-isopropylbenzamides as antitumor agents against CRC and NSCLC cancer cells” (Eur J Med Chem, 2020)
Calls of active or inactive are those of the source. The rule behind the calls is not given here.

Experiments:
A549 [1] = test: Antiproliferative activity against human A549 cells measured after 48 hrs by SRB assay; assay type: functional
Summary of the method: (§1)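 Cells seeded and cultured overnight, then exposed to a gradient of compound concentrations for 48 h in medium with 5% FBS. A time-zero plate was fixed with 10% TCA at drug addition. After treatment, cells were fixed with 10% TCA and stained with 0.4% SRB in 1% acetic acid. Each experiment was run at least three times.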

HCT-116 [2] = test: Antiproliferative activity against human HCT-116 cells measured after 48 hrs by SRB assay; assay type: functional
Summary of the method: as §1, with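 “acid. Bound dye was dissolved in 10 mM trizma base, absorbance read at 515 nm, and GI50 derived.” for “acid.”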

[3] = target: Heat shock protein HSP 90-alpha (Homo sapiens, UniProt P07900); test: Inhibition of recombinant human full-length C-terminal Hsi-tagged HSP90alpha (1 to 732 residues) expressed in Escherichia coli measured after 2 to 3 hrs by FITC-labeled geldanamycin probe based fluorescence polarization assay
NCI-H460 = test: Antiproliferative activity against human NCI-H460 cells measured after 48 hrs by SRB assay; assay type: functional
Summary of the method: as §1, with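 “acid. Bound dye was dissolved in 10 mM trizma base, absorbance read at 515 nm, and GI50 derived.” for “acid.”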

NCI-H1975 [4] = test: Antiproliferative activity against human NCI-H1975 cells measured after 48 hrs by SRB assay; assay type: functional
Summary of the method: as §1, with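 “acid. Bound dye was dissolved in 10 mM trizma base, absorbance read at 515 nm, and GI50 derived.” for “acid.”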

A549 [5] = test: Induction of apoptosis in human A549 cells assessed as increase in cleaved caspase 8 expression after 48 hrs by Western blot analysis; assay type: functional, cell-based
Summary of the method: (§2)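 Cells grown in RPMI 1640 with 10% FBS were left to attach overnight, then exposed to compound at stated concentrations for 48 h. Lysates were immunoblotted for cleaved PARP, γH2AX and cleaved caspase-3, -8 and -9. Each experiment was done at least three times.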

A549 [6] = test: Inhibition of HSP90 in human A549 cells assessed as down regulation of EGFR expression at 0.075 to 1.25 uM after 24 hrs by Western blot analysis; assay type: cell-based; settings: dose 0.075-1.25 µM
NCI-H1975 [7] = test: Cell cycle arrest in human NCI-H1975 cells assessed as accumulation at sub-G1 phase at 0.075 to 1.25 uM measured after 48 hrs by propidium iodide staining based flow cytometry; assay type: functional; settings: dose 0.075-1.25 µM
Summary of the method: (§3)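 Cells in RPMI 1640 with 10% FBS, 37 °C, 5% CO2; 2.5×10^5/well, treated with DMSO or compound. Washed in PBS, fixed overnight in ice-cold 70% EtOH at -20 °C, stained in PBS with propidium iodide 80 µg/ml, Triton X-100 0.1% and RNase A 100 µg/ml. DNA content measured by FACScan; sub-G1 fraction quantified; means ± S.D., ≥3 independent experiments.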

NCI-H1975 [8] = test: Induction of apoptosis in human NCI-H1975 cells assessed as increase in cleaved PARP expression after 48 hrs by Western blot analysis; assay type: functional, cell-based; summary of the method: as §2
A549 [9] = test: Induction of apoptosis in human A549 cells assessed as increase in cleaved caspase 3 expression after 48 hrs by Western blot analysis; assay type: functional, cell-based; summary of the method: as §2
HCT-116 [10] = test: Potency index, ratio of BIIB021 IC50 to test compound IC50 for human HCT-116 cells; assay type: functional
NCI-H1975 [11] = test: Induction of apoptosis in human NCI-H1975 cells assessed as increase in activated gamma H2AX expression after 48 hrs by Western blot analysis; assay type: functional, cell-based; summary of the method: as §2
NCI-H1975 [12] = test: Inhibition of HSP90 in human NCI-H1975 cells assessed as upregulation of HSP70 expression at 0.075 to 1.25 uM after 24 hrs by Western blot analysis; assay type: cell-based; settings: dose 0.075-1.25 µM
A549 [13] = test: Inhibition of colony formation in human A549 cells at 0.009 to 0.018 uM measured after 24 hrs by crystal violet staining based assay; assay type: functional, cell-based; settings: dose 0.009-0.018 µM
Summary of the method: (§4)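 Cells at 5×10^3/well, exposed to DMSO or compound for 24 h. Drug was washed out, and cells were trypsinized, replated and grown for 10 days. Colonies were fixed and stained with crystal violet (0.5% in 70% EtOH) and counted as % of control. Repeated at least twice.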

NCI-H1975 [14] = test: Induction of apoptosis in human NCI-H1975 cells assessed as increase in cleaved caspase 9 expression after 48 hrs by Western blot analysis; assay type: functional, cell-based; summary of the method: as §2
A549 [15] = test: Cell cycle arrest in human A549 cells assessed as accumulation at sub-G1 phase at 0.15 to 2.5 uM measured after 48 hrs by propidium iodide staining based flow cytometry; assay type: functional; settings: dose 0.15-2.5 µM; summary of the method: as §3
NCI-H1975 [16] = test: Induction of apoptosis in human NCI-H1975 cells assessed as increase in cleaved caspase 8 expression after 48 hrs by Western blot analysis; assay type: functional, cell-based; summary of the method: as §2
A549 [17] = test: Induction of apoptosis in human A549 cells assessed as increase in activated gamma H2AX expression after 48 hrs by Western blot analysis; assay type: functional, cell-based; summary of the method: as §2
A549 [18] = test: Inhibition of HSP90 in human A549 cells assessed as upregulation of HSP70 expression at 0.075 to 1.25 uM after 24 hrs by Western blot analysis; assay type: cell-based; settings: dose 0.075-1.25 µM
NCI-H1975 [19] = test: Inhibition of colony formation in human NCI-H1975 cells at 0.009 to 0.018 uM measured after 24 hrs by crystal violet staining based assay; assay type: functional, cell-based; settings: dose 0.009-0.018 µM; summary of the method: as §4
NCI-H1975 [20] = test: Induction of apoptosis in human NCI-H1975 cells assessed as increase in cleaved caspase 3 expression after 48 hrs by Western blot analysis; assay type: functional, cell-based; summary of the method: as §2
NCI-H1975 [21] = test: Inhibition of HSP90 in human NCI-H1975 cells assessed as down regulation of AKT expression at 0.075 to 1.25 uM after 24 hrs by Western blot analysis; assay type: cell-based; settings: dose 0.075-1.25 µM
HCT-116 [22] = test: Inhibition of colony formation in human HCT-116 cells at 0.009 to 0.018 uM measured after 24 hrs by crystal violet staining based assay; assay type: functional, cell-based; settings: dose 0.009-0.018 µM; summary of the method: as §4
A549 [23] = test: Induction of apoptosis in human A549 cells assessed as increase in cleaved caspase 9 expression after 48 hrs by Western blot analysis; assay type: functional, cell-based; summary of the method: as §2
A549 [24] = test: Induction of apoptosis in human A549 cells assessed as increase in cleaved PARP expression after 48 hrs by Western blot analysis; assay type: functional, cell-based; summary of the method: as §2
NCI-H1975 [25] = test: Inhibition of HSP90 in human NCI-H1975 cells assessed as down regulation of EGFR expression at 0.075 to 1.25 uM after 24 hrs by Western blot analysis; assay type: cell-based; settings: dose 0.075-1.25 µM
A549 [26] = test: Inhibition of HSP90 in human A549 cells assessed as down regulation of AKT expression at 0.075 to 1.25 uM after 24 hrs by Western blot analysis; assay type: cell-based; settings: dose 0.075-1.25 µM

## O=c1[nH]cc(F)c(=O)[nH]1 [FLUOROURACIL]
A549 [1]
  GI50: 19800 nM
HCT-116 [2]
  GI50: > 10000 nM

## CC(C)c1cc(C(=O)N(C)c2ccc(Cn3c(=O)c(F)cn(C4CCCO4)c3=O)cc2)c(O)cc1O (stereo not drawn)
A549 [1]
  GI50: 90 nM
[3]
  IC50: 40.9 nM
NCI-H460
  GI50: 70 nM
HCT-116 [2]
  GI50: 120 nM
NCI-H1975 [4]
  GI50: 60 nM

## O=c1[nH]c(=O)n(C2CCCO2)cc1F (stereo not drawn) [TEGAFUR]
A549 [1]
  GI50: > 50000 nM
HCT-116 [2]
  GI50: > 10000 nM

## CC(C)c1cc(-c2n[nH]c(=O)n2-c2ccc3c(ccn3C)c2)c(O)cc1O [GANETESPIB]
HCT-116 [2]
  GI50: 150 nM

## CC(C)c1cc(C(=O)N(Cc2ccc(C#N)cc2)c2ccc(Cn3c(=O)c(F)cn(C4CCCO4)c3=O)cc2)c(O)cc1O (stereo not drawn)
A549 [1]
  GI50: 350 nM
[3]
  IC50: 45.3 nM
NCI-H460
  GI50: 200 nM
HCT-116 [2]
  GI50: 410 nM
NCI-H1975 [4]
  GI50: 130 nM

## CC(C)c1cc(C(=O)N(Cc2ccc(Cl)cc2)c2ccc(Cn3c(=O)c(F)cn(C4CCCO4)c3=O)cc2)c(O)cc1O (stereo not drawn)
A549 [1]
  GI50: 560 nM
[3]
  IC50: 54.7 nM
NCI-H460
  GI50: 460 nM
HCT-116 [2]
  GI50: 700 nM
NCI-H1975 [4]
  GI50: 160 nM

## CC(C)c1cc(C(=O)N(Cc2ccccc2)c2ccc(Cn3c(=O)c(F)cn(C4CCCO4)c3=O)cc2)c(O)cc1O (stereo not drawn)
A549 [1]
  GI50: 800 nM
[3]
  IC50: 45.3 nM
NCI-H460
  GI50: 400 nM
HCT-116 [2]
  GI50: 780 nM
NCI-H1975 [4]
  GI50: 160 nM

## CCCN(C(=O)c1cc(C(C)C)c(O)cc1O)c1ccc(Cn2c(=O)c(F)cn(C3CCCO3)c2=O)cc1 (stereo not drawn)
A549 [1]
  GI50: 650 nM
[3]
  IC50: 48.2 nM
NCI-H460
  GI50: 520 nM
HCT-116 [2]
  GI50: 960 nM
NCI-H1975 [4]
  GI50: 340 nM

## COc1ccc(CN(C(=O)c2cc(C(C)C)c(O)cc2O)c2ccc(Cn3c(=O)c(F)cn(C4CCCO4)c3=O)cc2)cc1 (stereo not drawn)
A549 [1]
  GI50: 920 nM
[3]
  IC50: 58.8 nM
NCI-H460
  GI50: 390 nM
HCT-116 [2]
  GI50: 720 nM
NCI-H1975 [4]
  GI50: 230 nM

## COc1c(C)cnc(Cn2cnc3c(Cl)nc(N)nc32)c1C [BIIB021]
NCI-H460
  GI50: 210 nM
HCT-116 [2]
  GI50: 150 nM
NCI-H1975 [4]
  GI50: 200 nM

## C#CCN(C(=O)c1cc(C(C)C)c(O)cc1O)c1ccc(Cn2c(=O)[nH]cc(F)c2=O)cc1
A549 [1]
  GI50: 30 nM
[3]
  IC50: 54.4 nM
NCI-H460
  GI50: 70 nM
HCT-116 [2]
  GI50: 40 nM
NCI-H1975 [4]
  GI50: 20 nM

## C=CCN(C(=O)c1cc(C(C)C)c(O)cc1O)c1ccc(Cn2c(=O)[nH]cc(F)c2=O)cc1
A549 [1]
  GI50: 100 nM
[3]
  IC50: 48 nM
NCI-H460
  GI50: 70 nM
HCT-116 [2]
  GI50: 80 nM
NCI-H1975 [4]
  GI50: 50 nM

## CCN(C(=O)c1cc(C(C)C)c(O)cc1O)c1ccc(Cn2c(=O)c(F)cn(C3CCCO3)c2=O)cc1 (stereo not drawn)
A549 [5]
  Activity: Dose-dependent effect
A549 [6]
  inhibition: Active
NCI-H1975 [7]
  Activity: Active
NCI-H1975 [8]
  Activity: Dose-dependent effect
A549 [1]
  GI50: 70 nM
[3]
  IC50: 27.8 nM
A549 [9]
  Activity: Dose-dependent effect
HCT-116 [10]
  Ratio IC50: 15
NCI-H1975 [11]
  Activity: Dose-dependent effect
NCI-H1975 [12]
  inhibition: Active
A549 [13]
  inhibition: Active
NCI-H1975 [14]
  Activity: Dose-dependent effect
A549 [15]
  Activity: Active
NCI-H1975 [16]
  Activity: Dose-dependent effect
A549 [17]
  Activity: Dose-dependent effect
NCI-H460
  GI50: 60 nM
A549 [18]
  inhibition: Active
NCI-H1975 [19]
  inhibition: Active
NCI-H1975 [20]
  Activity: Dose-dependent effect
NCI-H1975 [21]
  inhibition: Active
HCT-116 [22]
  inhibition: Active
HCT-116 [2]
  GI50: 10 nM
A549 [23]
  Activity: Dose-dependent effect
A549 [24]
  Activity: Dose-dependent effect
NCI-H1975 [25]
  inhibition: Active
NCI-H1975 [4]
  GI50: 40 nM
A549 [26]
  inhibition: Active

## CCN(C(=O)c1cc(C(C)C)c(O)cc1O)c1ccc(Cn2c(=O)[nH]cc(F)c2=O)cc1
A549 [1]
  GI50: 40 nM
[3]
  IC50: 44.9 nM
NCI-H460
  GI50: 30 nM
HCT-116 [2]
  GI50: 30 nM
NCI-H1975 [4]
  GI50: 30 nM

## CCNC(=O)c1noc(-c2cc(C(C)C)c(O)cc2O)c1-c1ccc(CN2CCOCC2)cc1 [LUMINESPIB]
A549 [1]
  GI50: 10 nM
NCI-H460
  GI50: 30 nM
NCI-H1975 [4]
  GI50: 20 nM

## CC(C)c1cc(C(=O)Nc2ccc(Cn3c(=O)c(F)cn(C4CCCO4)c3=O)cc2)c(O)cc1O (stereo not drawn)
A549 [1]
  GI50: > 10000 nM
[3]
  IC50: > 1000 nM
NCI-H460
  GI50: > 10000 nM
HCT-116 [2]
  GI50: > 10000 nM
NCI-H1975 [4]
  GI50: > 10000 nM
